Source: ChEMBL document CHEMBL5674868, “Cancer Cells Hijack PRC2 to Modify Multiple Cytokine Pathways” (PLoS One, 2015)
The source made the active and inactive calls. No cut-off for these calls is given here.

Key:
Format in all cases: cell-based
[1] = biological target: Histone-lysine N-methyltransferase EZH2 (Homo sapiens) (UniProt Q15910); test: Inhibition of EZH2 in human ASPC1 cells assessed as effect on PITX2 mRNA level after 6 hrs by RT-PCR analysis
In short: (§1)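 Cells were treated for two four-day cycles with 2 μM GSK343 or UNC1999, then left untreated or stimulated with human IFNγ for 6 h. mRNA was measured by reverse transcription quantitative PCR and normalized to β-actin. Three biological replicates were run per treatment group.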

[2] = biological target: Histone-lysine N-methyltransferase EZH2 (Homo sapiens) (UniProt Q15910); test: Inhibition of EZH2 in human MCF7 cells assessed as effect on HPRT mRNA level after 6 hrs by RT-PCR analysis; in short: as §1
[3] = biological target: Histone-lysine N-methyltransferase EZH2 (Homo sapiens) (UniProt Q15910); test: Inhibition of EZH2 in human ASPC1 cells assessed as effect on HPRT mRNA level after 6 hrs by RT-PCR analysis; in short: as §1
[4] = biological target: Histone-lysine N-methyltransferase EZH2 (Homo sapiens) (UniProt Q15910); test: Inhibition of EZH2 in human MCF7 cells assessed as effect on IRF1 mRNA level after 6 hrs by RT-PCR analysis; in short: as §1
[5] = biological target: Histone-lysine N-methyltransferase EZH2 (Homo sapiens) (UniProt Q15910); test: Inhibition of EZH2 in human HeLa cells assessed as effect on HPRT mRNA level after 6 hrs by RT-PCR analysis; in short: as §1
[6] = biological target: Histone-lysine N-methyltransferase EZH2 (Homo sapiens) (UniProt Q15910); test: Inhibition of EZH2 in human ASPC1 cells assessed as effect on PITX2 mRNA level after 6 hrs by RT-PCR analysis in presence of IFN-gamma; in short: as §1
[7] = biological target: Histone-lysine N-methyltransferase EZH2 (Homo sapiens) (UniProt Q15910); test: Inhibition of EZH2 in human HeLa cells assessed as decrease in H3K27me3 levels at 2 uM after 6 hrs by Western blot analysis
[8] = biological target: Histone-lysine N-methyltransferase EZH2 (Homo sapiens) (UniProt Q15910); test: Inhibition of EZH2 in human MCF7 cells assessed as decrease in H3K27me3 levels at 2 uM after 6 hrs by Western blot analysis
[9] = biological target: Histone-lysine N-methyltransferase EZH2 (Homo sapiens) (UniProt Q15910); test: Inhibition of EZH2 in human A549 cells assessed as effect on PITX2 mRNA level after 6 hrs by RT-PCR analysis; in short: as §1
[10] = biological target: Histone-lysine N-methyltransferase EZH2 (Homo sapiens) (UniProt Q15910); test: Inhibition of EZH2 in human A549 cells assessed as effect on IRF1 mRNA level after 6 hrs by RT-PCR analysis; in short: as §1
[11] = biological target: Histone-lysine N-methyltransferase EZH2 (Homo sapiens) (UniProt Q15910); test: Inhibition of EZH2 in human HeLa cells assessed as effect on HPRT mRNA level after 6 hrs by RT-PCR analysis in presence of IFN-gamma; in short: as §1
[12] = biological target: Histone-lysine N-methyltransferase EZH2 (Homo sapiens) (UniProt Q15910); test: Inhibition of EZH2 in human MCF7 cells assessed as effect on HPRT mRNA level after 6 hrs by RT-PCR analysis in presence of IFN-gamma; in short: as §1
[13] = biological target: Histone-lysine N-methyltransferase EZH2 (Homo sapiens) (UniProt Q15910); test: Inhibition of EZH2 in human HeLa cells assessed as effect on IRF1 mRNA level after 6 hrs by RT-PCR analysis in presence of IFN-gamma; in short: as §1
[14] = biological target: Histone-lysine N-methyltransferase EZH2 (Homo sapiens) (UniProt Q15910); test: Inhibition of EZH2 in human A549 cells assessed as effect on HPRT mRNA level after 6 hrs by RT-PCR analysis; in short: as §1
[15] = biological target: Histone-lysine N-methyltransferase EZH2 (Homo sapiens) (UniProt Q15910); test: Inhibition of EZH2 in human MCF7 cells assessed as effect on PITX2 mRNA level after 6 hrs by RT-PCR analysis
In short: (§2)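 Cells pretreated for two 4-day cycles with 2 µM GSK343 or UNC1999, then left unstimulated or given human IFNγ for 6 h. RNA reverse-transcribed and measured by quantitative PCR, normalized to β-actin. Three biological replicates per treatment group.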

[16] = biological target: Histone-lysine N-methyltransferase EZH2 (Homo sapiens) (UniProt Q15910); test: Inhibition of EZH2 in human HeLa cells assessed as effect on PITX2 mRNA level after 6 hrs by RT-PCR analysis; in short: as §1
[17] = biological target: Histone-lysine N-methyltransferase EZH2 (Homo sapiens) (UniProt Q15910); test: Inhibition of EZH2 in human MCF7 cells assessed as effect on PITX2 mRNA level after 6 hrs by RT-PCR analysis in presence of IFN-gamma; in short: as §2
[18] = biological target: Histone-lysine N-methyltransferase EZH2 (Homo sapiens) (UniProt Q15910); test: Inhibition of EZH2 in human HeLa cells assessed as effect on PITX2 mRNA level after 6 hrs by RT-PCR analysis in presence of IFN-gamma; in short: as §1
[19] = biological target: Histone-lysine N-methyltransferase EZH2 (Homo sapiens) (UniProt Q15910); test: Inhibition of EZH2 in human A549 cells assessed as decrease in H3K27me3 levels at 2 uM after 6 hrs by Western blot analysis
[20] = biological target: Histone-lysine N-methyltransferase EZH2 (Homo sapiens) (UniProt Q15910); test: Inhibition of EZH2 in human A549 cells assessed as effect on PITX2 mRNA level after 6 hrs by RT-PCR analysis in presence of IFN-gamma; in short: as §1
[21] = biological target: Histone-lysine N-methyltransferase EZH2 (Homo sapiens) (UniProt Q15910); test: Inhibition of EZH2 in human A549 cells assessed as effect on IRF1 mRNA level after 6 hrs by RT-PCR analysis in presence of IFN-gamma; in short: as §1
[22] = biological target: Histone-lysine N-methyltransferase EZH2 (Homo sapiens) (UniProt Q15910); test: Inhibition of EZH2 in human ASPC1 cells assessed as effect on IRF1 mRNA level after 6 hrs by RT-PCR analysis; in short: as §1
[23] = biological target: Histone-lysine N-methyltransferase EZH2 (Homo sapiens) (UniProt Q15910); test: Inhibition of EZH2 in human A549 cells assessed as effect on HPRT mRNA level after 6 hrs by RT-PCR analysis in presence of IFN-gamma; in short: as §1
[24] = biological target: Histone-lysine N-methyltransferase EZH2 (Homo sapiens) (UniProt Q15910); test: Inhibition of EZH2 in human ASPC1 cells assessed as effect on IRF1 mRNA level after 6 hrs by RT-PCR analysis in presence of IFN-gamma; in short: as §1
[25] = biological target: Histone-lysine N-methyltransferase EZH2 (Homo sapiens) (UniProt Q15910); test: Inhibition of EZH2 in human HeLa cells assessed as effect on IRF1 mRNA level after 6 hrs by RT-PCR analysis; in short: as §1
[26] = biological target: Histone-lysine N-methyltransferase EZH2 (Homo sapiens) (UniProt Q15910); test: Inhibition of EZH2 in human ASPC1 cells assessed as effect on HPRT mRNA level after 6 hrs by RT-PCR analysis in presence of IFN-gamma; in short: as §1
[27] = biological target: Histone-lysine N-methyltransferase EZH2 (Homo sapiens) (UniProt Q15910); test: Inhibition of EZH2 in human MCF7 cells assessed as effect on IRF1 mRNA level after 6 hrs by RT-PCR analysis in presence of IFN-gamma; in short: as §2
[28] = biological target: Histone-lysine N-methyltransferase EZH2 (Homo sapiens) (UniProt Q15910); test: Inhibition of EZH2 in human AsPC1 cells assessed as decrease in H3K27me3 levels at 2 uM after 6 hrs by Western blot analysis

Sequence of Histone-lysine N-methyltransferase EZH2 (Homo sapiens) (Q15910 whole entry, looked up): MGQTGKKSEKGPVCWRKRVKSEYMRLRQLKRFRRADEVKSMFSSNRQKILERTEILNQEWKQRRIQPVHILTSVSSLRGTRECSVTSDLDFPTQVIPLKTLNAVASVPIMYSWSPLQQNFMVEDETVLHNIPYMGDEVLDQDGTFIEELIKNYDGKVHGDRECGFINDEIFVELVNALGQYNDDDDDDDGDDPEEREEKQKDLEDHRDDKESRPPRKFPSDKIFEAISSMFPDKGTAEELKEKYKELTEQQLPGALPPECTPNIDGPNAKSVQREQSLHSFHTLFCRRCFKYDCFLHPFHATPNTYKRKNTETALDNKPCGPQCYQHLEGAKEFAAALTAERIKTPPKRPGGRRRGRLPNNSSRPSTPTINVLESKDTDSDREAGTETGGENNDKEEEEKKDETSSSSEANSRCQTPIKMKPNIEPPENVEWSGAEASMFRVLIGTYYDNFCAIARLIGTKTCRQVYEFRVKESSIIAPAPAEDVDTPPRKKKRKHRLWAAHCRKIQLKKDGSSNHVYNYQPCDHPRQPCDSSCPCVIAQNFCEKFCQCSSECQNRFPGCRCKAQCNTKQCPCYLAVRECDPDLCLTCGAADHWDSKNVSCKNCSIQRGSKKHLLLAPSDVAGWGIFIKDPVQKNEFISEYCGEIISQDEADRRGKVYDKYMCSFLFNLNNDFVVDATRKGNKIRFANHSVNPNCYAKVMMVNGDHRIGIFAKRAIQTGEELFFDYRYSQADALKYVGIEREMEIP

inhibition [1]: inactive
inhibition [2]: inactive
inhibition [3]: inactive
inhibition [4]: inactive
inhibition [5]: inactive
inhibition [6]: inactive
inhibition [7]: Active
inhibition [8]: Active
inhibition [9]: inactive
inhibition [10]: inactive
inhibition [11]: inactive
inhibition [12]: inactive
inhibition [13]: inactive
inhibition [14]: inactive
inhibition [15]: inactive
inhibition [16]: inactive
inhibition [17]: inactive
inhibition [18]: inactive
inhibition [19]: Active
inhibition [20]: inactive
inhibition [21]: inactive
inhibition [22]: inactive
inhibition [23]: inactive
inhibition [24]: inactive
inhibition [25]: inactive
inhibition [26]: inactive
inhibition [27]: inactive
inhibition [28]: Active
SMILES: CCCc1cc(C)[nH]c(=O)c1CNC(=O)c1cc(-c2ccnc(N3CCN(C)CC3)c2)cc2c1cnn2C(C)C
